OX1R antag-1 – OX1R (human) antagonism | OX1R-expressing cells, FRET antagonist read-out | inhibition, % at 6.6 µM | 1.8% of 330,000 active | AID 485270; in the data active = inhibition mostly above about 38%, no sharp cut-off; inactive = mostly below about 40%
GPR7 antag – antagonists of human GPR7 (neuropeptides B/W receptor 1) | AID 1861 | inhibition, % at 4.4 µM | 1.1% of 290,000 active | GPR7-expressing cells, fluorescence antagonist assay; in the data active = inhibition above about 16%, passing the limit was not always enough;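 note: cells stimulated with the agonist NPW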
Target sequence (P48145 whole entry, looked up): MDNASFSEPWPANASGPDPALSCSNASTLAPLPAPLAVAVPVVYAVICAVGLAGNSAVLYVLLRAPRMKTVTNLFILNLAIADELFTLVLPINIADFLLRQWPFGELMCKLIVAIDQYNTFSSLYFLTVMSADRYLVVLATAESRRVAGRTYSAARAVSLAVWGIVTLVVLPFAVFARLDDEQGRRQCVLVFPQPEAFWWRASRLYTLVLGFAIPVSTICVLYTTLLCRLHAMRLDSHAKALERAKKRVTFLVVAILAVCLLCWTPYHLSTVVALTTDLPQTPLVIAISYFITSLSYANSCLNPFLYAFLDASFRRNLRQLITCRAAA
OX1R antag-2 – human HCRTR1 antagonism; O43613; CHO/OX1R cells, Fluo-8 calcium fluorescence, orexin A; AID 434989; 0.43% of 330,000 active; inhibition, % at 5 µM;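 active = inhibition above its plate's threshold, mean inhibition of all tested compounds on the plate plus 3 SD, cut at about 37% in these data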
CHO parental Ca – counter-screen: ATP calcium response change in parental CHO cells | parental CHO-K1, ATP-induced calcium, Fluo-8 fluorescence | inhibition, % at 5.6 µM | 0.63% of 330,000 active | AID 463079;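 active = inhibition above that plate's mean sample inhibition plus 3 SD, cut at about 26% in these data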
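Assay system – parental CHO cells · Reagent – ATP stimulus · Detection – intracellular calcium via Fluo-8 no-wash fluorescent dye · Evaluation – percent inhibition of ATP-evoked calcium rise, normalized to controls · Controls – ATP wells versus no-ATP DMSO wells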
GalR3 antag – antagonists of human GalR3; 0.44% of 360,000 active; HEK293 GalR3-CNG cAMP membrane potential fluorescence; galR3 body fused to GalR1 C-terminus; O60755; inhibition, % at 3 µM; AID 651719;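 active = inhibition above the screen-wide average plus 3 SD, cut at about 13% in these data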;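 note: forskolin and galanin both at EC90 stimulate the cells; cAMP rise reported by CNG channel membrane potential dye signal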
Target sequence (O60755 1-299 limits assumed): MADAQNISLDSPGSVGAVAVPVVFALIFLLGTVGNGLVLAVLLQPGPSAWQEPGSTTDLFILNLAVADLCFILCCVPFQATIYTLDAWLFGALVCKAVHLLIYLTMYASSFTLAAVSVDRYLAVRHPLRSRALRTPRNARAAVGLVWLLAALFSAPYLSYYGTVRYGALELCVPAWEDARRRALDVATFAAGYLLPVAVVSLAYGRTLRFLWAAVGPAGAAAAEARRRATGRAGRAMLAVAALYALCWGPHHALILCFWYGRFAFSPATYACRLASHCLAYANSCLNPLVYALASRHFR
GPR7 antag conf – confirmation of human GPR7 antagonists. shares compounds with GPR7 antag. GPR7-expressing cells, calcium fluorescence antagonist mode. 52% of 2,400 active. inhibition, % at 4.4 µM; in the data active = inhibition above about 24%;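 note: stimulated with the GPR7 agonist NPW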
MCHR1 antagonist – counter-screen for GPR7 antagonists: antagonists of human MCHR1. shares compounds with GPR7 antag. MCHR1-expressing cells, fluorescence antagonist assay. inhibition, % at 4.4 µM. 62% of 2,400 active; in the data active = inhibition above about 22%
Each line names hits and unclear results; the compound was inactive in the other large screens (follow-up assays come after a bar, where shown). In the library only some 3.1% were active in any assay of this set; here they are far more common.

CC1CCCN(S(=O)(=O)c2ccc3c(c2)OCCO3)C1 (configuration not stated)	none (no result: OX1R antag-1, GPR7 antag, OX1R antag-2, CHO parental Ca)
Cc1cccc(OCCNc2ccc([N+](=O)[O-])cn2)c1	GPR7 antag 32.2 | GPR7 antag conf 48.2 | MCHR1 antagonist 38.9
CCCOc1ccc(C(=O)NNC(=S)NC(=O)c2cccs2)cc1	GPR7 antag 51.8, OX1R antag-2 70.0, CHO parental Ca 63.5 | GPR7 antag conf 41.8 | MCHR1 antagonist 36.8
Cn1cc(C(c2ccccn2)c2cn(C)c3ccccc23)c2ccccc21	GPR7 antag 25.8 | GPR7 antag conf 40.8 | MCHR1 antagonist 45.0
O=C(c1cccc(C(F)(F)F)c1)C1CCCN(Cc2cccn2-c2ncccn2)C1 (configuration not stated)	GPR7 antag 21 | GPR7 antag conf 34 | MCHR1 antagonist 35
O=C(CSc1nnc(-c2ccc(Cl)cc2)n1Cc1ccco1)NCc1ccc2c(c1)OCO2	GPR7 antag 33.8 | GPR7 antag conf 32.2 | MCHR1 antagonist 24.4
CCCOc1ccc(C(=O)NNC(=S)NC(=O)c2ccccc2)cc1	GPR7 antag 41.8, OX1R antag-2 77.8, CHO parental Ca 56.0 | GPR7 antag conf 59.7 | MCHR1 antagonist 62.2
O=C(CC1Sc2ccccc2NC1=O)Nc1cccc(C(=O)O)c1 (configuration not stated)	GPR7 antag 21.0 | GPR7 antag conf inactive | MCHR1 antagonist inactive
C=CCn1c(SC(C)C(=O)NCc2ccc3c(c2)OCO3)nnc1C1CCCCC1 (configuration not stated)	GPR7 antag 26.1 | GPR7 antag conf 31.6 | MCHR1 antagonist 28.6
C[C@H](CO)N1C[C@H](C)[C@H](CN(C)C(=O)NC2CCCCC2)Oc2ncc(Br)cc2C1=O	none (no result: OX1R antag-1, GPR7 antag, OX1R antag-2, CHO parental Ca)
CN1CCN(CCOC2Cc3ccccc3Sc3ccc(Cl)cc32)CC1 (configuration not stated)	GPR7 antag 23 | GPR7 antag conf 33 | MCHR1 antagonist 44
CCCCn1c(SCC(=O)N2CCCCC2C)nc2cc(S(N)(=O)=O)ccc21 (configuration not stated)	GPR7 antag 36 | GPR7 antag conf inactive | MCHR1 antagonist inactive
O=C(NCc1ccco1)c1cccc(-c2ccc3nccn3c2)c1	none (no result: OX1R antag-1, GPR7 antag, OX1R antag-2, CHO parental Ca)
COc1ccccc1CNCC(O)Cn1c2ccccc2c2ccccc21 (configuration not stated)	GPR7 antag 37 | GPR7 antag conf 68 | MCHR1 antagonist 73
Nc1cnn(C2CCCO2)c(=O)n1 (configuration not stated)	GPR7 antag 24.3 | GPR7 antag conf inactive | MCHR1 antagonist inactive
COCCOC(=O)c1[nH]c2c(c1C)C(=O)CC(c1cc(OC)c(OC)c(OC)c1)C2 (configuration not stated)	none
CCC(NC(=O)CCc1nnc(-c2cc(C)on2)o1)C12CC3CC(CC(C3)C1)C2 (configuration not stated)	none
COc1cc(CC(=O)OCC(=O)Nc2ccc(N(C)C)cc2)cc(OC)c1OC	none (no result: GPR7 antag)
Cc1cccn2c(CNC3CCCc4ccccc43)c(C(=O)N3CCCCC3)nc12 (configuration not stated)	GPR7 antag 34 | GPR7 antag conf inactive | MCHR1 antagonist inactive
CCCCCCCCN1C(=O)[C@@H](CC(=O)NCCC(C)C)C[C@@]2(C(=O)OC)C1=C[C@H](C1CCCC1)O[C@@H]2C	none (no result: OX1R antag-1, GPR7 antag, OX1R antag-2, CHO parental Ca)
COc1ccc2[nH]c3c(=O)n(CCCC(=O)NC4CCCCC4C)c(=S)[nH]c3c2c1 (configuration not stated)	GPR7 antag 22.0 | GPR7 antag conf inactive | MCHR1 antagonist inactive
CCCCCN(C(=O)CCc1cn(CCCCC)c2ccccc12)c1ccc(N(C)c2ccccn2)cc1	none (no result: OX1R antag-1, GPR7 antag, OX1R antag-2, CHO parental Ca)
COc1ccc(CNC(=O)c2nnn(Cc3ccc(OC)cc3)c2N)cc1	none
COc1cc(/C=N/NC(=O)CSCc2ccc([N+](=O)[O-])cc2)cc(OC)c1OC	GPR7 antag 22.4 | GPR7 antag conf 25.7 | MCHR1 antagonist 22.6
COc1ccc(OC)c(CNS(=O)(=O)c2ccccc2Br)c1	none (no result: OX1R antag-1, GPR7 antag, OX1R antag-2, CHO parental Ca)
CC1(C(=O)Nc2cccc(OC(F)(F)F)c2)Cc2c(-c3ccc4c(c3)OCO4)ccnc2O1 (configuration not stated)	none (no result: OX1R antag-1, GPR7 antag, OX1R antag-2, CHO parental Ca)
O=C(Nc1c(Cl)ccc2nsnc12)c1ccc(Br)o1	none (no result: OX1R antag-1, GPR7 antag, OX1R antag-2, CHO parental Ca)
O=C(Nc1ncccc1O)c1ccc(Oc2ccccc2)cc1	GPR7 antag 35 | GPR7 antag conf inactive | MCHR1 antagonist inactive
c1ccc(-c2ccc(OCCCNC3CCCC3)cc2)cc1	GPR7 antag 21.3 | GPR7 antag conf inactive | MCHR1 antagonist inactive
COc1ccc(-n2c(-c3ccc(Cl)cc3)c[n+]3c2CCCCC3)cc1	none
O=S1(=O)CC(N2CCCC2)CN1Cc1cn(Cc2ccc(C(F)(F)F)cc2)nn1 (configuration not stated)	none (no result: OX1R antag-1, GPR7 antag, OX1R antag-2, CHO parental Ca)
CCOc1ccccc1N1CCN(c2ncnc3scc(-c4ccc(OC)cc4)c23)CC1	GPR7 antag 54 | GPR7 antag conf inactive | MCHR1 antagonist 54
CC(C)C(OC(=O)c1cccs1)C(=O)NCc1cccs1 (configuration not stated)	GPR7 antag 36.5 | GPR7 antag conf inactive | MCHR1 antagonist inactive
COc1cccc2sc(N(CCCN(C)C)C(=O)c3ccc(S(=O)(=O)N4CCCc5ccccc54)cc3)nc12	GPR7 antag 34.9 | GPR7 antag conf 50.2 | MCHR1 antagonist 41.5
CC1CN(C(=O)c2ccc(NS(=O)(=O)c3ccc(C(C)(C)C)cc3)cc2)CC(C)O1 (configuration not stated)	GPR7 antag 33 (no result: OX1R antag-1, OX1R antag-2, CHO parental Ca) | GPR7 antag conf 32 | MCHR1 antagonist 42
Cc1ccc(N2C(=O)C3C4C=CC(CNC(=S)Nc5ccc(Cl)cc5)(O4)C3C2=O)cc1 (configuration not stated)	GPR7 antag 21.0 | GPR7 antag conf 29.3 | MCHR1 antagonist inactive
COCCNC(=O)c1ccc(CSc2nc3ccccc3s2)cc1	GPR7 antag 31.1 | GPR7 antag conf inactive | MCHR1 antagonist 28.4
Cc1cccc(-c2cccc3[nH]c4c(c23)CCN2C(=O)[C@H]3[C@H](C)ON(C)[C@H]3C[C@@H]42)c1	none (no result: OX1R antag-1, GPR7 antag, OX1R antag-2, CHO parental Ca)
O=C(Nc1cccc(Cl)c1N1CCCC1)c1ccc([N+](=O)[O-])o1	none
CSc1cccc(NC(=O)CN(C2CCCCC2)S(C)(=O)=O)c1	GPR7 antag 28 | GPR7 antag conf inactive | MCHR1 antagonist inactive
CC1CCN(CC(=O)Nc2ccc(S(=O)(=O)NC3CC3)cc2)CC1	none
COc1ccccc1CNCC(c1ccccc1)c1ccccc1	GPR7 antag 42 | GPR7 antag conf 46 | MCHR1 antagonist 34
Nc1ccn([C@@H]2O[C@H](C(=O)N[C@H](Cc3ccccc3)C(=O)N3CCN(CCO)CC3)[C@@H](O)[C@H]2O)c(=O)n1	none (no result: OX1R antag-1, GPR7 antag, OX1R antag-2, CHO parental Ca)
COc1ccccc1-c1cc(-c2ccc(O)cc2)nc(N)c1C#N	GPR7 antag 36.6 | GPR7 antag conf inactive | MCHR1 antagonist inactive
COc1ccc(C2=Nc3ccccc3C2(O)CCN2C(=O)c3ccccc3C2=O)cc1 (configuration not stated)	none (no result: OX1R antag-1, GPR7 antag, OX1R antag-2, CHO parental Ca)
O=C(O)C(=Cc1ccccc1[N+](=O)[O-])c1ccc2c(c1)OCO2	none (no result: OX1R antag-1, GPR7 antag, OX1R antag-2, CHO parental Ca)
O=C(N/N=C/c1c[nH]c2ccccc12)c1cc(Cl)ccc1O	GPR7 antag 36.0 | GPR7 antag conf inactive | MCHR1 antagonist 27.1
FC(F)(F)c1ccc(Cl)c(CN2CCN(c3ncc(Cc4ccccc4)cn3)CC2)c1	none (no result: OX1R antag-1, GPR7 antag, OX1R antag-2, CHO parental Ca)

Assay outcomes (PubChem)
